Compounds with a hit are over-represented: about 2.8% of the library has one in this group of screens.
m5-HT2A agonist – activates the mouse 5-HT2A serotonin receptor; AID 624169; activation, % at 7.6 µM; CHO-K1 mHTR2A beta-arrestin complementation, luminescence; percent of 30 µM serotonin response; hit rate 0.66% among 360,000;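 active = activation above a run cutoff, the mean activation of all tested compounds plus 3 SD, cut at about 14% in these data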
MC4R antagonist – antagonists of human melanocortin 4 receptor (MC4R). P32245. MC4R-expressing cells, MTII-stimulated cAMP, LANCE TR-FRET. inhibition, % at 6.5 µM. hit rate 0.48% among 360,000. AID 540295;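 active = inhibition above its plate's cutoff, the mean of tested wells on that plate plus 3 SD, cut at about 29% in these data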
Target sequence (P32245 whole entry, looked up): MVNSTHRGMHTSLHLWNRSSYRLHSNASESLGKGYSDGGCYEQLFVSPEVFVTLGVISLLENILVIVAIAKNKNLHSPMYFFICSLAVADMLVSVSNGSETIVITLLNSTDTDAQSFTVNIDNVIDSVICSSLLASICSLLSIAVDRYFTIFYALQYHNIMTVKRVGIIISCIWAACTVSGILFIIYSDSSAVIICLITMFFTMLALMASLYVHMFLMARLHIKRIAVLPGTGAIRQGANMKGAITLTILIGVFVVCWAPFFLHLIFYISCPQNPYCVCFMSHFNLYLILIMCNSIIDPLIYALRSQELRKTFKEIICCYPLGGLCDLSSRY
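System – human MC4R-expressing U2OS cells · Also added – Melanotan II · Dosing – one concentration, 6.5 µM nominal · Timing – 30-min compound, 1-h challenge, 1-h detection, room temperature · Measured by – Eu-cAMP/anti-cAMP TR-FRET, emission 671 nm · Replicates – singlicate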
EBI2 block – blocks human EBI2 receptor beta-arrestin signaling; AID 651636; hit rate 0.81% among 360,000; P32249; inhibition, % at 5 µM; EBI2 beta-arrestin recruitment, luminescence, 7a,25-OHC stimulated; in the data active = inhibition above about 38%;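 also: enzyme fragment complementation signal reports receptor beta-arrestin coupling in cells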
MC4R ag barr – agonists of human melanocortin 4 receptor (MC4R) beta-arrestin. activation, % at 8.9 µM. hit rate 0.98% among 360,000. U2OS MC4R beta-arrestin complementation, luminescence; percent of melanotan II response, DMSO zero. AID 540308. P32245;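 active = activation above a per-plate cutoff, the mean activation of sample wells on that plate plus 3 SD, cut at about 8% in these data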
MC4R barr ag – human MC4R beta-arrestin agonism confirmation. shares compounds with MC4R ag barr. U2OS MC4R beta-arrestin recruitment, luminescence; scaled DMSO 0%, Melanotan II 100%. activation, % at 8.9 µM. hit rate 31% among 2,400. AID 602192;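 active = mean activation across replicates above the hit cutoff set in the earlier primary screen, cut at about 8% in these data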
MOR DOR agonist – counter-screen for MC4R agonists: agonists of mu-delta opioid heterodimer; activation, % at 9.2 µM; hit rate 5.8% among 2,400; shares compounds with MC4R ag barr; U2OS PathHunter beta-arrestin, beta-gal luminescence; percent of deltorphin B response, DMSO zero;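 active = mean activation across replicates exceeds the hit threshold derived in the earlier primary screen, cut at about 18% in these data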
Large screens that a line does not name were inactive (follow-up assays come after a bar, where shown).

CCOC(=O)[C@]12CCCC=C1N(Cc1ccccc1)C(=O)[C@H](CC(=O)NCc1cccs1)C2	none (no result: MC4R antagonist, MC4R ag barr)
Cc1ccc(C)c(N2N=C(C(=O)Nc3ccccc3N3CCCC3)CCC2=O)c1	none
Cn1cnnc1SCC(=O)Nc1ncc(C(F)(F)F)cc1Cl	none
COc1cc(/C=C2/C(=N)N3C=CSC3=NC2=O)ccc1OCCCOc1ccccc1C	MC4R ag barr 16.8 | MC4R barr ag 12.1 | MOR DOR agonist inactive
COc1c(C(=O)Nc2ccc3[nH]c(=O)[nH]c3c2)cc2ccccc2c1Br	MC4R ag barr 12.2 | MC4R barr ag inactive | MOR DOR agonist inactive
O=C(NC(c1ccccc1)c1ccsc1)C1CCN(Cc2ccc(Oc3ccccc3)cc2)CC1 (stereo not given)	none
COCC(C)NC(=O)c1cccc(Cl)c1 (stereo not given)	none
CCn1c2ccccc2c2cc(NC(=O)COc3ccccc3)ccc21	MC4R ag barr 26 | MC4R barr ag inactive | MOR DOR agonist inactive
CCOc1ccc(CC2S/C(=N/N=C/c3ccco3)NC2=O)cc1 (stereo not given)	MC4R ag barr 14 | MC4R barr ag inactive | MOR DOR agonist inactive
COc1ccc(/C=C/C(=O)Nc2sc(Cc3ccccc3)c(C)c2C(N)=O)cc1	MC4R ag barr 25.4 | MC4R barr ag 16.2 | MOR DOR agonist inactive
O=C(O)C1=C(OCc2ccc(F)c(F)c2)C(=O)NCC1	none
Cc1cc(C)cc(C(=O)N2CCN(Cc3ccc4c(c3)OCO4)CC2)c1	none
O=C(CSc1ccc2c(c1)OCCO2)Nc1ncc(Cl)cc1Cl	none
COC(=O)c1cc([N+](=O)[O-])c(C)c(C)n1	none
CSc1nc(N)nc(SCC(=O)c2ccc(C)cc2)c1C#N	MC4R ag barr 21 | MC4R barr ag 22 | MOR DOR agonist inactive
COc1ccc(-c2cc(C#N)nc(Oc3ccc(Cl)cc3)n2)cc1	MC4R ag barr 11 | MC4R barr ag inactive | MOR DOR agonist inactive
COCCN1C(=O)CCC1(C)c1nnnn1-c1ccc2c(c1)OCCO2 (stereo not given)	none (no result: MC4R antagonist, MC4R ag barr)
CCOC(=O)c1[nH]c(C)c(C(=O)OCc2ccccc2F)c1C	MC4R ag barr 26 | MC4R barr ag inactive | MOR DOR agonist inactive
Cc1cc(OCC(=O)N(Cc2ccco2)C2CCS(=O)(=O)C2)cc(C)c1Cl (stereo not given)	none
Cc1cc(Cl)c(S(=O)(=O)N2CCN(c3cccc(C)c3C)CC2)cc1OCC(N)=O	MC4R ag barr 14.4 | MC4R barr ag inactive | MOR DOR agonist inactive
COc1cccc(CNC(=O)C2CCN(S(=O)(=O)c3ccc4c(c3)C(C)(C)C(=O)N4C)CC2)c1	none
CC1(C(=O)NC2CCCC2)CCC(=O)N1CCOc1ccccc1 (stereo not given)	none (no result: MC4R antagonist, MC4R ag barr)
C[C@@H]1CCCCO[C@@H](CN(C)C(=O)CCC(F)(F)F)[C@@H](C)CN([C@H](C)CO)C(=O)c2cc(N(C)C)ccc2O1	none
CCCc1cc(-c2n[nH]c(C)c2-c2ccc(C(=O)OCC)o2)c(O)cc1O	MC4R ag barr 13 | MC4R barr ag inactive | MOR DOR agonist inactive
CSc1cc(C)c(OCC(=O)Nc2c(C)nn(C)c2C)c(C)c1	none
Cc1ccc(OCC(=O)NC(=S)Nc2cccc(NC(=O)c3ccc(Cl)cc3Cl)c2)cc1	MC4R ag barr 22 | MC4R barr ag inactive | MOR DOR agonist inactive
O=C(COc1ccccc1)Nc1ccc(OC(F)(F)C(F)F)c(NC(=O)COc2ccccc2)c1	MC4R ag barr 17 | MC4R barr ag 9.9 | MOR DOR agonist inactive
O=C(NCCCNC(=O)c1cc(Cl)ccc1Cl)c1ccco1	none
Cc1c(CCOC(=O)c2ccc(Cl)cc2Cl)sc[n+]1CC(=O)c1ccc(Br)cc1	MC4R ag barr 27.7 | MC4R barr ag 23.0 | MOR DOR agonist 23.0
COc1ccc(-n2c(Cc3cccn3C)nnc2SCC(=O)Nc2ccccc2F)cc1	none
O=C(C1CCCCC1)N1C[C@@H](n2cc(-c3ccc(F)cc3)nn2)[C@H](O)C[C@@H]1c1ccc(Cl)cc1	MC4R ag barr 12 | MC4R barr ag inactive | MOR DOR agonist inactive
CCOC(=O)C(=CNc1ccc2c(c1)nnn2-c1ccc(Cl)cc1)C(=O)OCC	MC4R ag barr 21.6 | MC4R barr ag 23.4 | MOR DOR agonist inactive
O=C1C(=O)c2c(ccc3ccccc23)-c2ccccc21	none
